Experiment [1] in a line: Inhibition of Plasmodium vivax FPPS expressed in Escherichia coli BL21 by spectrophotometric assay. The gist of the method:
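Recombinant enzyme from lysed cells (lysozyme, nuclease, protease inhibitors), purified on Ni-NTA resin. The GPP + IPP condensation was followed at room temperature by a continuous spectrophotometric phosphate-release assay in 25 mM Hepes, 2.5 mM MgCl₂, pH 7.4. Inhibitors were preincubated with enzyme for 30 min at room temperature. IC50 was obtained by fitting the dose–response curve.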

The next experiment has as its system Plasmodium falciparum. Description: Growth inhibition of Plasmodium falciparum. In kind it is functional, organism-based.
The subject of the next experiment is Plasmodium berghei. Nature of the experiment: Antiparasitic activity against Plasmodium berghei ANKA infected BALB/c mice (Mus musculus) as reduced parasitaemia. Set-up: scale not given: the % may be the effect or the level left. In kind it is functional.

Each structure is given as a SMILES string.

The pIC50 is −log10 of the IC50, conventionally taken in molar units.

Take `O=P(O)(O)C(Nc1nccs1)P(=O)(O)O`: the results for the IC50 (in experiment [1]; with Plasmodium falciparum (read-out: IC50); with Plasmodium falciparum (read-out: pIC50 (converted))) were 0.71 µM, 120 µM and 126 µM, respectively. Also, the pIC50 in experiment [1] is 6.1.

For the compound `Cc1cccc(CC(O)(P(=O)(O)O)P(=O)(O)O)c1`, the results for the IC50 (in experiment [1]; in the experiment on Plasmodium falciparum (read-out: IC50); in the experiment with Plasmodium falciparum (read-out: pIC50 (converted))) were 2.3 µM, 23 µM and 25.1 µM, respectively. Further, in experiment [1], the pIC50 is recorded as 5.6.

Take `O=P(O)(O)C(O)(Cc1cccc(Cl)c1)P(=O)(O)O`: the IC50 is 0.63 µM in experiment [1], 4.3 µM with Plasmodium falciparum (read-out: IC50) and 3.98 µM with Plasmodium falciparum (read-out: pIC50 (converted)). In experiment [1], this compound had a pIC50 of 6.2.

With `O=P(O)(O)C(O)(Cc1cccc(C(F)(F)F)c1)P(=O)(O)O`, the IC50 was 0.68 µM in experiment [1], 3.8 µM in the experiment with Plasmodium falciparum (read-out: IC50) and 3.98 µM with Plasmodium falciparum (read-out: pIC50 (converted)). In experiment [1], this compound yielded a pIC50 of 6.2.

Regarding `O=P(O)(O)C(O)(Cc1cccc(F)c1)P(=O)(O)O`, the IC50 is 0.63 µM in experiment [1], 6.4 µM in the experiment with Plasmodium falciparum (read-out: IC50) and 6.31 µM in the experiment with Plasmodium falciparum (read-out: pIC50 (converted)). In experiment [1], the pIC50 worked out at 6.2.

On to `Cc1ccc(C)c(COc2ccc(C)nc2NC(P(=O)(O)O)P(=O)(O)O)c1`, for which the IC50 was 98 µM in experiment [1], 200 µM with Plasmodium falciparum (read-out: IC50) and 200 µM with Plasmodium falciparum (read-out: pIC50 (converted)). In addition, in experiment [1], the pIC50 is 4.

For the compound `O=P(O)(O)C(CNc1ccccn1)P(=O)(O)O`, the IC50 in experiment [1] was 0.82 µM; in the experiment with Plasmodium falciparum (read-out: IC50) it was 28 µM; in the experiment on Plasmodium falciparum (read-out: pIC50 (converted)), 25.1 µM. This compound returned a pIC50 in experiment [1] of 6.1.

In experiment [1], `CN(CCc1ccccc1)CCC(O)(P(=O)(O)O)P(=O)(O)O` came in with an IC50 of 0.4 µM and a pIC50 of 6.4. In addition, the IC50 with Plasmodium falciparum (read-out: pIC50 (converted)) was 31.6 µM.

As for `O=P(O)(O)C(O)(Cc1cccc(Br)c1)P(=O)(O)O`, the IC50 is 0.88 µM in experiment [1], 22 µM in the experiment on Plasmodium falciparum (read-out: IC50) and 20 µM in the experiment on Plasmodium falciparum (read-out: pIC50 (converted)). In experiment [1], this compound registered a pIC50 of 6.1.

Consider `CN(Cc1ccccc1)C(P(=O)(O)O)P(=O)(O)O`, for which the results for the IC50 (in experiment [1]; with Plasmodium falciparum (read-out: IC50); in the experiment with Plasmodium falciparum (read-out: pIC50 (converted))) were 0.87 µM, 180 µM and 200 µM, respectively. Besides, the pIC50 in experiment [1] is reported as 6.1.

For the compound `O=P(O)(O)C(O)(Cc1ccccn1)P(=O)(O)O`, the IC50 was 0.9 µM in experiment [1], 220 µM in the experiment on Plasmodium falciparum (read-out: IC50) and 200 µM in the experiment with Plasmodium falciparum (read-out: pIC50 (converted)). In experiment [1], the pIC50 is recorded as 6.

As for `CCCC(O)(P(=O)(O)O)P(=O)(O)O`, the IC50 in experiment [1] is 0.78 µM; in the experiment on Plasmodium falciparum (read-out: pIC50 (converted)), 126 µM. The compound further showed a negative-log IC50 (pIC50) in experiment [1] of 6.1.

Take `CCCCCCCCCC(O)(P(=O)(O)O)P(=O)(O)O`: in experiment [1], the IC50 was 0.71 µM and the pIC50 worked out at 6.1. Moreover, the Activity in the experiment on Plasmodium berghei was 80%.

Turning to `CN(CCCc1ccccc1)CCC(O)(P(=O)(O)O)P(=O)(O)O`, the IC50 in experiment [1] was 0.45 µM; in the experiment with Plasmodium falciparum (read-out: pIC50 (converted)) it was 25.1 µM. In experiment [1], the pIC50 is reported as 6.3.

As for `O=P(O)(O)C(Nc1ccc(Cl)cn1)P(=O)(O)O`, the IC50 in the experiment with Plasmodium falciparum (read-out: pIC50 (converted)) is 10 µM.

With `CCCCCCC(O)(P(=O)(O)O)P(=O)(O)O`, the IC50 in experiment [1] was 0.63 µM; with Plasmodium falciparum (read-out: IC50) it was 1.4 µM; with Plasmodium falciparum (read-out: pIC50 (converted)) it was 1.26 µM. Besides, the pIC50 in experiment [1] is given as 6.2.

Regarding `O=P(O)(O)C(O)(CSc1ccncc1)P(=O)(O)O`, in experiment [1], the IC50 was determined as 1.2 µM and the pIC50 is given as 5.9.

In experiment [1], `CCCCCCCCCCCCCC(O)(P(=O)(O)O)P(=O)(O)O` registered an IC50 of 4.1 µM and a negative-log IC50 (pIC50) of 5.4. In addition, the IC50 with Plasmodium falciparum (read-out: pIC50 (converted)) is 2 µM.

With `CN(CCCCc1ccccc1)CCC(O)(P(=O)(O)O)P(=O)(O)O`, in the experiment on Plasmodium falciparum (read-out: pIC50 (converted)), the IC50 was 3.16 µM.

`O=P(O)(O)C(O)(Cc1ccccc1)P(=O)(O)O`: the IC50 is 11 µM in the experiment on Plasmodium falciparum (read-out: IC50) and 10 µM in the experiment with Plasmodium falciparum (read-out: pIC50 (converted)).

For the compound `O=P([O-])(O)C(O)(CC1=[n+]2ccccc2=NC1)P(=O)(O)O` (stereo not given), the results for the IC50 in the experiment on Plasmodium falciparum (read-out: IC50) and in the experiment with Plasmodium falciparum (read-out: pIC50 (converted)) were 90 µM and 100 µM, respectively.

In experiment [1], `CCCCCCCCCNC(P(=O)(O)O)P(=O)(O)O` [(NONYLAMINO)METHYLENEDIPHOSPHONIC ACID] yielded an IC50 of 5.2 µM and a pIC50 of 5.3. Besides, the IC50 in the experiment with Plasmodium falciparum (read-out: pIC50 (converted)) was 100 µM. The Activity in the experiment with Plasmodium berghei stood at 80%.

`CCCCCCCCNC(P(=O)(O)O)P(=O)(O)O` [(OCTYLAMINO)METHYLENEDIPHOSPHONIC ACID]: the IC50 in experiment [1] was 0.49 µM; with Plasmodium falciparum (read-out: IC50), 12 µM; in the experiment with Plasmodium falciparum (read-out: pIC50 (converted)), 12.6 µM. Also, the pIC50 in experiment [1] came to 6.3.

For `CCCCCN(C)CCC(O)(P(=O)(O)O)P(=O)(O)O` [IBANDRONIC ACID], the IC50 is 0.92 µM in experiment [1], 74 µM with Plasmodium falciparum (read-out: IC50) and 79.4 µM in the experiment on Plasmodium falciparum (read-out: pIC50 (converted)). This compound showed a pIC50 in experiment [1] of 6.

Turning to `O=P(O)(O)C(O)(Cn1ccnc1)P(=O)(O)O` [ZOLEDRONIC ACID], the IC50 in the experiment on Plasmodium falciparum (read-out: pIC50 (converted)) is 158 µM.
